Experimental data taken from paper PMC5704914 (Biochemistry, 2017).
Entries after “also recorded” stand apart in the source; their conditions may differ.

Experiments:
[1] = system: surface expression of CaV1.2 (α11.2) in HEK293T/17 cells; assay: Flow cytometry of surface anti-HA staining of α11.2 in HEK293T/17 cells; format: cell-based, rat; conditions: N=5–7; for reduction in surface labeling of HA-epitope: relative to WT channel labeling
How it was run: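 HEK293T/17 cells were co-transfected 1:1:1 with α2δ1, β2a and CFP-HA-α11.2 (HA in the domain II S5-H5 extracellular loop) by calcium phosphate, with medium changed at 7 h. At 22 h, Accutase-detached, trypan-blue-counted live cells (6×10^6) were stained on ice for 1 h in the dark ± 2.5 μg/mL Alexa 647 anti-HA, then given 1 μg/mL PI. 50,000 PI-negative singlets were collected; HA-positive percentage of CFP-positive cells was normalized to WT.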

apoCaM = apoCaM (Homo sapiens, UniProt P0DP23); assay: Fluorescence polarization, binding of IQ domain-derived peptides to apoCaM; conditions: FP assay, relative to WT peptide
How it was run: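 Wild-type or mutant α11.2 IQ peptides (AAs 1644-1668), N-terminally fluorescein-labelled, at 1 μM final, were mixed with twofold serial dilutions of untagged purified apoCaM starting from 100 μM. Polarization was read after ≥45 min (ex 485/20, em 528/20) and normalized to fractional binding. Kd came from fitting Y = B*X/(Kd + X); error bars are SD.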

[2] = system: surface expression of CaV1.2 (α11.2) in HEK293T/17 cells; assay: Cell surface biotinylation of HA-tagged α11.2 in HEK293T/17 cells; format: cell-based, rat; conditions: NeutrAvidin pull-down, immunoblot, normalized to WT; N=7–13
How it was run: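 HEK293T/17 cells co-transfected 1:1:1 (calcium phosphate) with α2δ1, β2a and WT or mutant CFP-HA-α11.2; medium changed at 7 h, Accutase-detached at 22 h, >95% trypan-blue-negative. 6×10^6 cells surface-labelled with 0.4 mg/mL sulfo-NHS-LC-biotin, 30 min on ice, pH 7.8; glycine-quenched, RIPA-lysed. 250 μg lysate on NeutrAvidin beads, 2 h, 4°C. Immunoblot for HA, loop II/III, GAPDH and α-tubulin; ECL exposures kept linear.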

CaV1.2 = assay: Whole-cell Ba2+ current recording in HEK293T/17 cells; format: cell-based, rat α11.2, rat β2a, rabbit α2δ1; conditions: for Erev (equilibrium/reversal potential) / Gmax (maximum conductance) / V1/2 (half-activation voltage): Boltzmann IV fit; for Erev (equilibrium/reversal potential) / Gmax (maximum conductance) / V1/2 (half-activation voltage) / current density relative to WT: N=6–7; for V1/2 (half-activation voltage): *** p<0.001 vs WT; for current density relative to WT: at 20 mV, ANOVA, Tukey and Bonferroni; for shift of V1/2 relative to WT: shift towards more depolarized levels
How it was run: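 HEK293T/17 cells on poly-L-lysine coverslips were transfected 1:1:1 with β2a, α2δ1 and HA/CFP-tagged WT or mutant α11.2 (Lipofectamine 2000). Whole-cell Ba2+ currents were taken 48–72 h later from CFP-positive cells, held at −70 mV and stepped from −40 to +80 mV in 10 mV increments, with P/4 leak subtraction. Currents were capacitance-normalized, I–V curves Boltzmann-fitted, and data given as mean ± S.E.M. (ANOVA, Tukey/Bonferroni). Cells came from ≥3 independent transfections.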

L-type channel = conditions: ref [71], [72]; cited from earlier work
[3] = system: L-type Ca^2+ channels at the surface of hippocampal pyramidal neurons; conditions: chelating intracellular Ca^2+, ref [27]; cited from earlier work

| effect of mutation on apoCaM binding (apoCaM) | Molecule | reduction in surface labeling of HA-epitope [1] | surface expression by biotinylation relative to WT [2] | Erev (equilibrium/reversal potential) (CaV1.2) [mV] | Gmax (maximum conductance) (CaV1.2) | V1/2 (half-activation voltage) (CaV1.2) | current density relative to WT (CaV1.2) | shift of V1/2 relative to WT (CaV1.2) | percentage of anti-HA and CFP co-positive events relative to WT ([1]; PI-negative, CFP-positive cells, normalized to WT) | behavioral effect (L-type channel) | prevalence of L-type Ca2+ channels at the surface [3] |
| --- | --- | --- | --- | --- | --- | --- | --- | --- | --- | --- | --- |
| – | Y1649A: fluorescein-labeled α11.2 IQ domain peptide (AAs 1644-1668), Y1649A mutant | ~ 35% | significant decreases in surface expression | 66.5 ± 2.9 | 0.08 ± 0.01 | – | significantly reduced current density | quite pronounced and significant | – | – | – |
| did not affect apoCaM binding | Q1655A: fluorescein-labeled α11.2 IQ domain peptide (AAs 1644-1668), Q1655A mutant | – | did not exhibit statistically significant differences | 67.2 ± 2.7 | 0.25 ± 0.02 | −2.6 ± 1.6 mV | did not show a significant reduction | – | not observed | – | – |
| – | COC(=O)C1=C(C)NC(C)=C([N+](=O)[O-])C1c1ccccc1C(F)(F)F (stereo not drawn) [BayK8644] | – | – | – | – | – | – | – | – | depressant-like behavior | – |
| – | O=C(O)CN(CC(=O)O)c1ccccc1OCCOc1ccccc1N(CC(=O)O)CC(=O)O [BAPTA] | – | – | – | – | – | – | – | – | – | increased the prevalence of L-type Ca^2+ channels at the surface |
| did not affect apoCaM binding | F1648A: fluorescein-labeled α11.2 IQ domain peptide (AAs 1644-1668), F1648A mutant | – | did not exhibit statistically significant differences | 73.5 ± 1.7 | 0.26 ± 0.02 | 3.0 ± 1.5 mV | did not show a significant reduction | – | – | – | – |
| – | K1647A: fluorescein-labeled α11.2 IQ domain peptide (AAs 1644-1668), K1647A mutant | ~ 35% | significant decreases in surface expression | 69.2 ± 1.3 | 0.09 ± 0.01 | 1.1 ± 1.4 mV | significantly reduced current density | did not reach statistical significance | – | – | – |

| Molecule | effect of mutation on apoCaM binding (apoCaM) | reduction in surface labeling of HA-epitope [1] | surface expression by biotinylation relative to WT [2] | Erev (equilibrium/reversal potential) (CaV1.2) [mV] | Gmax (maximum conductance) (CaV1.2) | V1/2 (half-activation voltage) (CaV1.2) | current density relative to WT (CaV1.2) | shift of V1/2 relative to WT (CaV1.2) | percentage of anti-HA and CFP co-positive events relative to WT ([1]; PI-negative, CFP-positive cells, normalized to WT) | behavioral effect (L-type channel) | prevalence of L-type Ca2+ channels at the surface [3] |
| --- | --- | --- | --- | --- | --- | --- | --- | --- | --- | --- | --- |
| I1654A: fluorescein-labeled α11.2 IQ domain peptide (AAs 1644-1668), I1654A mutant | affected apoCaM binding; also recorded: reduced binding affinity to apoCaM | ~ 35% | significant decreases in surface expression | 75.7 ± 1.7 | 0.15 ± 0.01 | 11.2 ± 1.5*** mV | significantly reduced current density | quite pronounced and significant | – | – | – |
